Test [1] addresses T1, Acid ceramidase (Homo sapiens) (UniProt Q13510).
T1 sequence (whole entry): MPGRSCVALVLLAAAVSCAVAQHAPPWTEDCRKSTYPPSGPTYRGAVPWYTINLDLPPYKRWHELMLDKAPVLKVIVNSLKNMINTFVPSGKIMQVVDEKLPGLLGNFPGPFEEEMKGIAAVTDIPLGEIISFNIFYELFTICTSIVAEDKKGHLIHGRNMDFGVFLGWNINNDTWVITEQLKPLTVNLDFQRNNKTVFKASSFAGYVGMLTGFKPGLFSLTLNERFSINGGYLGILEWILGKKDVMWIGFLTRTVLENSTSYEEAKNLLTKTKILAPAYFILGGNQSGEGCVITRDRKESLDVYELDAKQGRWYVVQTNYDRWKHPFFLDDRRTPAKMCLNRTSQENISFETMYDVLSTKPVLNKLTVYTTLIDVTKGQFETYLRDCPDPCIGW
The test is described as follows: Inhibition of aCDase in Moh.pAS AcCer10X cells using RBM14C16 as substrate at 16 uM after 1 hr by HPLC-FD analysis. Type of test: cell-based.

The target of test [2] is T1, Acid ceramidase (Homo sapiens). Kind of test: Inhibition of aCDase using RBM14C16 as substrate at 16 uM after 1 hr by HPLC-FD analysis.
A further test has as its system HCT-116. Kind of test: Induction of apoptosis in human HCT116 cells at 30 uM after 14 hrs by Annexin V-propidium iodide staining based flow cytometry. Type of test: functional, cell-based. Put shortly:
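HCT116 (clone 40–16) in low-glucose DMEM with 10% FBS and 1% penicillin–streptomycin, seeded 2.5×10⁵ cells/mL. After 24 h, medium replaced with compound-containing medium; ethanol vehicle to controls. After incubation, cells PBS-washed, trypsinized, stained with Annexin V and propidium iodide, analysed by flow cytometry. Mean ± SD, 3 experiments in triplicate.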
(A flow cytometer gives signals particle by particle.)

Each structure is given as a SMILES string. Activity calls are given as the source filed them. The rule behind the calls is not given here.

`CCCCCCCCCCCCCCC[C@@H](O)[C@H](CO)NC(=O)C(C)(C)C`: the inhibition in test [1] and in test [2] was 50% each time. Take `CCCCCCCCCCCCC/C=C/[C@@H](O)[C@H](CO)NC(=O)CCCCCCC`: in the test on HCT-116, the outcome was Active. Take `CCCCCCCCCCCCC/C=C/[C@@H](O)[C@H](CO)NC(=O)C(C)(C)C`: the inhibition in test [1] and in test [2] was 50% throughout.

The record behind these values is ChEMBL document CHEMBL2021903, “3-Deoxy-3,4-dehydro analogs of XM462. Preparation and activity on sphingolipid metabolism and cell fate” (Bioorg Med Chem, 2012).
